Measured values published in ChEMBL document CHEMBL1140188, “Photoinduced cytotoxicity and biodistribution of prostate cancer cell-targeted porphyrins” (J Med Chem, 2008).
Each block holds one molecule with its values, some of them ahead of it. Numbered stars: 1 amine (or outer) side, 2 acyl side, 3 side chain; on linkers, the order of the positions; unused ones are H or OH. Bridge positions count the residues as written; N and C are the ends. Square brackets hold non-standard residues; d marks the D form. Peptide text beside a SMILES is read from it. I, II: the chains in the order shown. * marks the point of attachment. X1 = O=C(COCC(=O)*)Nc1ccc(-c2c3nc(c(-c4ccccc4)c4ccc([nH]4)c(-c4ccccc4)c4nc(c(-c5ccccc5)c5ccc2[nH]5)C=C4)C=C3)cc1; NH(CH2CH2O)6CH2CO = O=C(COCCOCCOCCOCCOCCOCCN[*:1])[*:2]

Assays:
[1] = Phototoxicity against human PC3M cells after 24 hrs followed by exposure to 1 J/cm'2 light for 20 mins; type: functional, cell-based; settings: pc-3m
In short: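 PC-3M cells were plated as for the dark assay and loaded with a range of concentrations for 24 h in quadruplicate. After washing, the medium was replaced with DMEM containing 50 mM HEPES, pH 7.4. Cells were irradiated on ice with a 100 W halogen lamp through a 610 nm long-pass filter and a water IR filter for 20 min, about 1 J/cm2. They were then incubated overnight and viable cells counted by hemocytometer relative to controls, giving IC50.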

[2] = Ratio of IC50 for human PC3M cells under dark condition to IC50 for human PC3M cells exposed to 1 J/cm'2 light; type: functional
In short: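 Ratio of the dark IC50 (24 h exposure, hemocytometer viable count) to the light IC50 (24 h loading, then 610 nm long-pass halogen light, about 1 J/cm2, 20 min on ice, overnight incubation, then counting) in PC-3M cells.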

[3] = Cytotoxicity against human PC3M cells after 24 hrs under dark condition; type: functional, cell-based; settings: PC-3M
In short: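 PC-3M cells in DMEM/10% FBS were seeded at 10000 cells/cm2 and attached overnight. They were exposed to increasing concentrations up to 100 µM for 24 h in the dark, in quadruplicate wells. Detached cells were washed off and attached cells were trypsinised and counted by hemocytometer. Viability is expressed as % of untreated controls, and IC50 was taken from the curves.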

Liver = test: Biodistribution in human PC3M cells xenografted SCID mouse liver assessed per mg of protein at 1 umol/kg, ip after 24 hrs; type: ADME, organism-based; settings: in vivo
In short: (§1)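 Male SCID mice carrying PC-3M tumours (2 × 10^6 cells injected into the dorsum between the shoulder blades, grown 5-6 weeks to about 0.1 cm3) received 1.0 µmol/kg ip in 5% dextrose. Tissues were collected at 24 h, solubilised at 37 °C and homogenised. Porphyrin fluorescence (530/645 nm) was read against per-tissue standard curves, vehicle-only background was subtracted, and results are given as pmol/mg tissue protein, mean ± SE, n = 4.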

[4] = Biodistribution in human PC3M cells xenografted SCID mouse tumor assessed per mg of protein at 1 umol/kg, ip after 24 hrs; type: ADME, organism-based, Neoplasm; settings: in vivo; in short: as §1

SMILES: N=C(N)NCCC[C@H](NC(=O)[C@H](CCCCN)NC(=O)[C@H](CCCNC(=N)N)NC(=O)[C@H](CCCNC(=N)N)NC(=O)CCCC(=O)Nc1ccc(-c2c3nc(c(-c4ccccc4)c4ccc([nH]4)c(-c4ccccc4)c4nc(c(-c5ccccc5)c5ccc2[nH]5)C=C4)C=C3)cc1)C(=O)O
- IC50 [1]: 1.48 µM
- Ratio IC50 [2]: 7
- IC50 [3]: 10.7 µM

SMILES: CC[C@H](C)[C@H](NC(=O)[C@H](CCCCN)NC(=O)[C@@H](NC(=O)[C@H](CCC(N)=O)NC(=O)[C@H](CCCNC(=N)N)NC(=O)COCCOCCOCCOCCOCCOCCNC(=O)COCC(=O)Nc1ccc(-c2c3nc(c(-c4ccccc4)c4ccc([nH]4)c(-c4ccccc4)c4nc(c(-c5ccccc5)c5ccc2[nH]5)C=C4)C=C3)cc1)[C@@H](C)CC)C(=O)N[C@@H](Cc1c[nH]c2ccccc12)C(=O)N[C@@H](Cc1ccccc1)C(=O)N[C@@H](CCC(N)=O)C(=O)N[C@@H](CC(N)=O)C(=O)N[C@@H](CCCNC(=N)N)C(=O)N[C@@H](CCCNC(=N)N)C(=O)N[C@@H](CCSC)C(=O)N[C@@H](CCCCN)C(=O)N[C@@H](Cc1c[nH]c2ccccc12)C(=O)N[C@@H](CCCCN)C(=O)N[C@@H](CCCCN)C(=O)N[C@@H](C)C(=O)N1CCC[C@H]1C(=O)N1CCC[C@H]1C(=O)N[C@@H](CCCCN)C(=O)N[C@@H](CCCCN)C(=O)N[C@@H](CCCCN)C(=O)N[C@@H](CCCNC(=N)N)C(=O)N[C@@H](CCCCN)C(=O)N[C@H](C(=O)NCC(=O)O)C(C)C (X1-[NH(CH2CH2O)6CH2CO]RQIKIWFQNRRMKWKKAPPKKKRKVG-OH)
- IC50 [1]: 1.34 µM
- Ratio IC50 [2]: 8.5
- IC50 [3]: 11.4 µM

SMILES: CC(C)[C@H](NC(=O)[C@H](CCCCN)NC(=O)[C@H](CCCNC(=N)N)NC(=O)[C@H](CCCCN)NC(=O)[C@H](CCCCN)NC(=O)[C@H](CCCCN)NC(=O)[C@@H]1CCCN1C(=O)CNC(=O)COCCOCCOCCOCCOCCOCCNC(=O)C[C@H](NC(=O)COCC(=O)Nc1ccc(-c2c3nc(c(-c4ccccc4)c4ccc([nH]4)c(-c4ccccc4)c4nc(c(-c5ccccc5)c5ccc2[nH]5)C=C4)C=C3)cc1)C(=O)NCCOCCOCCOCCOCCOCCOCC(=O)NCC(=O)N1CCC[C@H]1C(=O)N[C@@H](CCCCN)C(=O)N[C@@H](CCCCN)C(=O)N[C@@H](CCCCN)C(=O)N[C@@H](CCCNC(=N)N)C(=O)N[C@@H](CCCCN)C(=O)N[C@H](C(=O)O)C(C)C)C(=O)O (I: X1-D[NH(CH2CH2O)6CH2CO]GPKKKRKV-OH / II: [NH(CH2CH2O)6CH2CO]GPKKKRKV-OH; amide I:1-II:N)
- IC50 [1]: 2.95 µM
- Ratio IC50 [2]: 7
- IC50 [3]: 20.8 µM

SMILES: Oc1cccc(-c2c3nc(c(-c4cccc(O)c4)c4ccc([nH]4)c(-c4cccc(O)c4)c4ccc([nH]4)c(-c4cccc(O)c4)c4nc2CC4)C=C3)c1
- IC50 [1]: 1.61 µM
- IC50 [3]: 16.1 µM

- Drug uptake (Liver): 16.1 pmol
- Drug uptake [4]: 8.1 pmol
SMILES: N=C(N)NCCC[C@H](NC(=O)CNC(=O)COCCOCCOCCOCCOCCOCCNC(=O)COCC(=O)Nc1ccc(-c2c3nc(c(-c4ccccc4)c4ccc([nH]4)c(-c4ccccc4)c4nc(c(-c5ccccc5)c5ccc2[nH]5)C=C4)C=C3)cc1)C(=O)N[C@@H](CCCCN)C(=O)N[C@@H](CCCCN)C(=O)N[C@@H](CCCNC(=N)N)C(=O)N[C@@H](CCCNC(=N)N)C(=O)N[C@@H](CCC(N)=O)C(=O)N[C@@H](CCCNC(=N)N)C(=O)N[C@@H](CCCNC(=N)N)C(=O)N[C@@H](CCCNC(=N)N)C(=O)N1CCC[C@H]1C(=O)N1CCC[C@H]1C(=O)N[C@@H](CCC(N)=O)C(=O)O
- IC50 [1]: 0.4 µM
- Ratio IC50 [2]: 96
- IC50 [3]: 38.3 µM

SMILES: CC(C)C[C@H](NC(=O)[C@H](CCCCN)NC(=O)[C@H](CCCCN)NC(=O)[C@H](CCCCN)NC(=O)[C@H](C)NC(=O)[C@H](CCC(N)=O)NC(=O)CNC(=O)[C@H](C)NC(=O)[C@H](CCCCN)NC(=O)[C@H](CCCCN)NC(=O)[C@@H](NC(=O)[C@H](C)NC(=O)[C@H](C)NC(=O)[C@@H]1CCCN1C(=O)[C@H](CCCNC(=N)N)NC(=O)[C@H](CCCCN)NC(=O)COCCOCCOCCOCCOCCOCCNC(=O)COCC(=O)Nc1ccc(-c2c3nc(c(-c4ccccc4)c4ccc([nH]4)c(-c4ccccc4)c4nc(c(-c5ccccc5)c5ccc2[nH]5)C=C4)C=C3)cc1)[C@@H](C)O)C(=O)N[C@@H](CCC(=O)O)C(=O)N[C@@H](CC(=O)O)C(=O)N1CCC[C@H]1C(=O)N[C@@H](CCCNC(=N)N)C(=O)N[C@@H](CCCCN)C(=O)N[C@@H](CCCCN)C(=O)N[C@@H](CCCNC(=N)N)C(=O)N[C@@H](CCCNC(=N)N)C(=O)N[C@@H](CCC(N)=O)C(=O)N[C@@H](CCCNC(=N)N)C(=O)N[C@@H](CCCNC(=N)N)C(=O)N[C@@H](CCCNC(=N)N)C(=O)N1CCC[C@H]1C(=O)N1CCC[C@H]1C(=O)N[C@@H](CCC(N)=O)C(=O)NCC(=O)O (X1-[NH(CH2CH2O)6CH2CO]KRPAATKKAGQAKKKLEDPRKKRRQRRRPPQG-OH)
- IC50 [1]: 1.21 µM
- Ratio IC50 [2]: 27
- IC50 [3]: 32.9 µM
